Test results as given in ChEMBL document CHEMBL4765317, “Novel bacterial topoisomerase inhibitors derived from isomannide” (Eur J Med Chem, 2020).
pIC50: −log10 of the molar value. In brackets after ≈: the same amount, converted by molar mass.

Key:
Staphylococcus aureus [1] = assay: Antibacterial activity against Staphylococcus aureus 3527 assessed as reduction in bacterial growth by CLSI based broth microdilution method; assay type: functional
Procedure, shortened: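 Host is a multidrug-resistant MRSA clinical isolate (formerly 1095), the parent of an isogenic D83N gyrase mutant. MIC was read by CLSI broth microdilution and reported in µg/mL.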

[2] = Cytotoxicity against human HepaRG assessed as reduction in cell viability at 100 uM incubated for 24 hrs by Cell-Titer Glo assay; assay type: cell-based; details: HepaRG cells, read-out: INH
Procedure, shortened: (§1)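 ATP-based viability read-out in HepaRG cells over a five-point concentration series (0.01, 0.1, 1, 10, 100 µM). Results are given as % cytotoxicity at each concentration.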

Cytochrome P450 3A4 = Cytochrome P450 3A4 (Homo sapiens, UniProt P08684); assay: Inhibition of human liver microsome CYP3A4 in presence of NADPH incubated for 10 to 30 mins by LC-MS-MS analysis; assay type: ADME, microsomes
[3] = Metabolic stability in human liver microsomes assessed as half life at 10 uM incubated for 5 mins followed by NADPH addition and measured upto 60 mins by LC-MS analysis; assay type: ADME, Microsome; details: time 65 min
CYP3A4 [4] = target: T1, CYP3A4 (Homo sapiens, UniProt P08684); assay: Inhibition of human liver microsome CYP3A4 at 10 uM in presence of NADPH incubated for 10 to 30 mins by LC-MS-MS analysis; values are per cent of control; details: human liver microsomes
[5] = target: T2, Sodium channel protein type 5 subunit alpha (Homo sapiens, UniProt Q14524); assay: Activation of recombinant human Nav1.5 late expressed in human HEK293 cells assessed as activation of late current at 30 uM by automated Qpatch clamp assay relative to control; assay type: ADME, cell-based; details: hek293, 30 µM
Procedure, shortened: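 Part of an eight-assay CiPA panel run in duplicate on an automated QPatch HT patch-clamp system at 3, 30 and 100 µM. Test compound came from a 30 mM DMSO stock. Records were filtered for seal quality, seal drop and current amplitude, and mean percent values are reported.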

[6] = target: Histamine H2 receptor (Homo sapiens) (UniProt P25021); assay: Inhibition of recombinant human full length histamine H2 receptor expressed in CHO-K1 cells using [125I] Aminopotentidine as […] at 100 uM incubated for 120 mins by scintillation counting method relative to control; assay type: cell-based
Procedure, shortened: (§2)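 Off-target screen against a panel of 44 receptors, enzymes and transporters, run in duplicate at a single 100 µM concentration. Results are given as % inhibition. No concentration-response follow-up was done.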

Enterococcus faecalis = assay: Antibacterial activity against Enterococcus faecalis ATCC 29212 assessed as reduction in bacterial growth by CLSI based broth microdilution method; assay type: functional
Staphylococcus aureus [7] = assay: Antibacterial activity against Staphylococcus aureus harboring DNA gyrase D83N mutant assessed as reduction in bacterial growth by CLSI based broth microdilution method; assay type: functional
Procedure, shortened: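 MIC against an isogenic NBTI-resistant daughter strain carrying a D83N substitution in DNA gyrase, originally selected under NBTI pressure from multidrug-resistant MRSA isolate 3527. CLSI broth microdilution was used, with values in µg/mL.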

[8] = target: Sodium-dependent dopamine transporter (Homo sapiens) (UniProt Q01959); assay: Inhibition of recombinant human full length Dopamine transporter expressed in CHO-S cells at 100 uM in presence of [125I]-RTI-55 incubated for 180 mins by scintillation counting method relative to control; assay type: cell-based; procedure, shortened: as §2
[9] = Permeability across apical to basolateral side in human Caco2 cells at 10 uM by LC-MS/MS analysis; assay type: ADME, cell-based; details: Caco-2, read-out: permeability
[10] = Cytotoxicity against human HepaRG assessed as reduction in cell viability at 10 uM incubated for 24 hrs by Cell-Titer Glo assay; assay type: cell-based; details: HepaRG cells, read-out: INH; procedure, shortened: as §1
CYP1A2 = CYP1A2 (Homo sapiens, UniProt P05177); assay: Inhibition of human liver microsome CYP1A2 at 10 uM in presence of NADPH incubated for 10 to 30 mins by LC-MS-MS analysis; assay type: ADME; details: human liver microsomes, time 10-30 min
[11] = Metabolic stability in mouse liver microsomes assessed as half life at 10 uM incubated for 5 mins followed by NADPH addition and measured upto 60 mins by LC-MS analysis; assay type: ADME, Microsome; details: time 65 min
Nav1.5 (late current) [12] = target: T3, Nav1.5 (late current) (Homo sapiens, UniProt Q14524); assay: Inhibition of recombinant human Nav1.5 late expressed in human HEK293 cells late at 3 uM in presence of ATXII by automated Qpatch clamp assay relative to control; assay type: ADME, cell-based; details: HEK293 cells expressing recombinant human Nav1.5
Procedure, shortened: (§3)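 Part of an eight-assay CiPA panel run on a QPatch HT automated patch clamp at 3, 30 and 100 µM, in duplicate. The test compound came from a 30 mM DMSO stock. Data were filtered for seal quality, seal drop and current amplitude, and reported as mean percent inhibition.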

CYP2C19 = CYP2C19 (Homo sapiens, UniProt P33261); assay: Inhibition of human liver microsome CYP2C19 at 10 uM in presence of NADPH incubated for 10 to 30 mins by LC-MS-MS analysis; assay type: ADME; details: human liver microsomes, time 10-30 min
CYP3A4 [13] = target: T1, CYP3A4; assay: Residual activity of human liver microsome CYP3A4 at 0.1 uM in presence of NADPH incubated for 10 to 30 mins by LC-MS-MS analysis; details: human liver microsomes
CYP2B6 = CYP2B6 (Homo sapiens, UniProt P20813); assay: Inhibition of human liver microsome CYP2B6 at 10 uM in presence of NADPH incubated for 10 to 30 mins by LC-MS-MS analysis; assay type: ADME; details: human liver microsomes, time 10-30 min
[14] = Cytotoxicity against human HepaRG assessed as reduction in cell viability at 1 uM incubated for 24 hrs by Cell-Titer Glo assay; assay type: cell-based; details: HepaRG cells, read-out: INH; procedure, shortened: as §1
Streptococcus pneumoniae [15] = assay: Antibacterial activity against penicillin-susceptible Streptococcus pneumoniae LSI-4234 assessed as reduction in bacterial growth by CLSI based broth microdilution method; assay type: functional
Streptococcus pneumoniae [16] = assay: Antibacterial activity against penicillin-resistant Streptococcus pneumoniae LSI-4246 assessed as reduction in bacterial growth by CLSI based broth microdilution method; assay type: functional
Staphylococcus aureus [17] = assay: Antibacterial activity against cystic fibrosis patient isolate Staphylococcus aureus assessed as reduction in bacterial growth by CLSI based broth microdilution method; assay type: functional
[18] = target: 5-hydroxytryptamine receptor 2B (Homo sapiens) (UniProt P41595); assay: Inhibition of recombinant human full length 5HT2B expressed in CHO-K1 cells at 100 uM incubated for 30 mins by TR-FRET assay relative to control; assay type: cell-based; procedure, shortened: as §2
[19] = target: T2, Sodium channel protein type 5 subunit alpha; assay: Activation of recombinant human Nav1.5 late expressed in human HEK293 cells assessed as activation of late current at 100 uM by automated Qpatch clamp assay relative to control; assay type: ADME, cell-based; details: hek293, 100 µM
Procedure, shortened: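 Part of an eight-assay CiPA cardiac ion channel panel run in duplicate on a QPatch HT automated patch-clamp system. Compound was prepared as a 30 mM DMSO stock and tested at 3, 30 and 100 µM. Recordings were filtered for seal quality, seal drop and current amplitude, and results are reported as mean percent values.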

[20] = Inhibition of Staphylococcus aureus DNA gyrase using relaxed pBR322 DNA as substrate incubated for 30 mins by agarose gel electrophoresis method
Nav1.5 (late current) [21] = target: T3, Nav1.5 (late current); assay: Inhibition of recombinant human Nav1.5 late expressed in human HEK293 cells at 30 uM in presence of ATXII by automated Qpatch clamp assay relative to control; assay type: ADME, cell-based; details: HEK293 cells expressing recombinant human Nav1.5; procedure, shortened: as §3

T1 sequence (P08684 whole entry): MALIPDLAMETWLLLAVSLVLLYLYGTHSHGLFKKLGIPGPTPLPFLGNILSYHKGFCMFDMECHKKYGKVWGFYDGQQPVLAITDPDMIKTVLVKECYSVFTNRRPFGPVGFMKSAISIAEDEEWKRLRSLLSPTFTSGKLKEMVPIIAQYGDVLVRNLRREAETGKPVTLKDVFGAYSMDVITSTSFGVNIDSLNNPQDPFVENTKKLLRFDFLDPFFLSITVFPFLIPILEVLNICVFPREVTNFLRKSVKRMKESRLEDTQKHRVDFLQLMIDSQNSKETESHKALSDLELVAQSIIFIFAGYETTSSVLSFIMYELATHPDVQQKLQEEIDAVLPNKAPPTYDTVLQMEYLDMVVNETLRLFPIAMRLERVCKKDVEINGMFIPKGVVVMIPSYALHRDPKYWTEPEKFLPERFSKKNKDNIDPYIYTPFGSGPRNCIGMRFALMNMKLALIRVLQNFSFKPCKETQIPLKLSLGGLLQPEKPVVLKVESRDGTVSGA
T3 sequence (Q14524 whole entry): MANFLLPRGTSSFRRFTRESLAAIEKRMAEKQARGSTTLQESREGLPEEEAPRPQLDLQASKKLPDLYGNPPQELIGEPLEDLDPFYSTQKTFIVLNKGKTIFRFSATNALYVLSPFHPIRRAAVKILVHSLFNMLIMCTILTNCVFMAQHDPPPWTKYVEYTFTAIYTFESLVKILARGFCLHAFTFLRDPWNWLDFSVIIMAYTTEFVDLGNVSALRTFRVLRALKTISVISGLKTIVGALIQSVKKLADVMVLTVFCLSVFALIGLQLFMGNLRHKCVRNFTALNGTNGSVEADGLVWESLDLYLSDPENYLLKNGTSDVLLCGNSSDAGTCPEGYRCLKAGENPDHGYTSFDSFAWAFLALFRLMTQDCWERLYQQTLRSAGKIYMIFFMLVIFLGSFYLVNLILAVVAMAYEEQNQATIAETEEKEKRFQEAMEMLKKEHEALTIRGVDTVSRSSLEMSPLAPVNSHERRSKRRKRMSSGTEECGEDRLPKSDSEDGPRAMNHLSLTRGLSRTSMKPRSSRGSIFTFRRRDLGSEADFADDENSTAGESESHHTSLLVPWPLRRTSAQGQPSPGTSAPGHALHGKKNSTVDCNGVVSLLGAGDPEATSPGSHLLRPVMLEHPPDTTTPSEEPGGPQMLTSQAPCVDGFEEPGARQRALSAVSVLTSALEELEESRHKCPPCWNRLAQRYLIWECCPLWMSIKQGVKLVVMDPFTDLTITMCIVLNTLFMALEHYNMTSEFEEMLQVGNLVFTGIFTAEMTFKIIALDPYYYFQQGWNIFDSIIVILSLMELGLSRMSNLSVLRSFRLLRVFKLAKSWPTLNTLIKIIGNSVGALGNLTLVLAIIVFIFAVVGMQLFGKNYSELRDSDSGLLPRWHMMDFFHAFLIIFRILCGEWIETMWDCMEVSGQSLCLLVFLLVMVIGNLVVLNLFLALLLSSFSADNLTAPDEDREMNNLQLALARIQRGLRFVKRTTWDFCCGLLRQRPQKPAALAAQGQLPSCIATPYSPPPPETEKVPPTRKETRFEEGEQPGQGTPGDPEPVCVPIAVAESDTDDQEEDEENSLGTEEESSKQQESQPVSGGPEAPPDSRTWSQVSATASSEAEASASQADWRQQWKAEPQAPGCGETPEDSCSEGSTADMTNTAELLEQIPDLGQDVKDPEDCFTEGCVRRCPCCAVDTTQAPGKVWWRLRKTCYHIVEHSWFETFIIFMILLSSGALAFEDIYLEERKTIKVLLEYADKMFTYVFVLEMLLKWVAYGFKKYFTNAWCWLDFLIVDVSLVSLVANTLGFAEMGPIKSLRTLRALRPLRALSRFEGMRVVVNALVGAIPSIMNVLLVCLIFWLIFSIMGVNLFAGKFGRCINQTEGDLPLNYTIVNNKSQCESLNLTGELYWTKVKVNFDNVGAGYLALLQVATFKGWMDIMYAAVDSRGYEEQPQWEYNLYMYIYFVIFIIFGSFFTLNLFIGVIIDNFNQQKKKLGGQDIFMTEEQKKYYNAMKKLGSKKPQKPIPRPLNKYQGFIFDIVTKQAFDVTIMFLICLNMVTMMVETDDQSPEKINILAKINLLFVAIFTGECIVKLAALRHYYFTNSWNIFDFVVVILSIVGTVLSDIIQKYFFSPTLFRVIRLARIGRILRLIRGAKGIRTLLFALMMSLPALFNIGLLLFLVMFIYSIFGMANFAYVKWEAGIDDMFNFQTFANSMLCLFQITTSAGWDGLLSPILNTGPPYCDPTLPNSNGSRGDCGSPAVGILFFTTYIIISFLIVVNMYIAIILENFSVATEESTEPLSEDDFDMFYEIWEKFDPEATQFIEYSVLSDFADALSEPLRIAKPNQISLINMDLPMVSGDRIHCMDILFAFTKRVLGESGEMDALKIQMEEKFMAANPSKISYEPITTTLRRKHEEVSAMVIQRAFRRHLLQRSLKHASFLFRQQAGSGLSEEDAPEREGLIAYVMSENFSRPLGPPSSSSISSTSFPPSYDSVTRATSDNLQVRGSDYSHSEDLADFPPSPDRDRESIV
T2 sequence (Q14524 whole entry): as above
CYP2C19, sequence (P33261 whole entry): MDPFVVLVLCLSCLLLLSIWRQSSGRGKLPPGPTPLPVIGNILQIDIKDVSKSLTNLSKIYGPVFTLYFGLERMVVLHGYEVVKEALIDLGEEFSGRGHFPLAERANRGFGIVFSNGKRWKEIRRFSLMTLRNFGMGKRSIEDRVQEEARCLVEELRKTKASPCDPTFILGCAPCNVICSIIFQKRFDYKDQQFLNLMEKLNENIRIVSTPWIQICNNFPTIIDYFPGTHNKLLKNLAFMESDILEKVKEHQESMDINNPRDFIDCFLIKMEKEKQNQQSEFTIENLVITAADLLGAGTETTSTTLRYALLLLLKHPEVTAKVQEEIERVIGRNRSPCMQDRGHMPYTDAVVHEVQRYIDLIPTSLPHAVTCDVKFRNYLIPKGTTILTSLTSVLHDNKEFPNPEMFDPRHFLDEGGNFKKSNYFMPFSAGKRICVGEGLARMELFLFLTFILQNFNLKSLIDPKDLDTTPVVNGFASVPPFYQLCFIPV
Cytochrome P450 3A4, sequence (P08684 whole entry): as the sequence (P08684 whole entry) above

Work on COc1ccc2ncc(F)c(CC[C@@]3(O)CO[C@@H]4[C@@H](NCc5cc6c(cn5)OCCO6)CO[C@@H]43)c2n1 yielded an MIC (Staphylococcus aureus [1]) of 2 µg/mL (≈ 4.01 µM), a cytotoxicity at 24 h, 100 µM [2] of 14% and a pIC50 (Cytochrome P450 3A4) of under 5.00. For the same molecule, the half-life at 10 µM [3] was 6 min, the residual activity at 10 µM (CYP3A4 [4]) was 49.5% and the Activity [5] was 7.7%. The inhibition [6] was 51%, the MIC (Enterococcus faecalis) was 2 µg/mL (≈ 4.01 µM) and the MIC (Staphylococcus aureus [7]) was 2 µg/mL (≈ 4.01 µM). For the same molecule, the inhibition [8] was 96%, the Papp A→B at 10 µM [9] was 10.8 ×10⁻⁶ cm/s and the cytotoxicity at 24 h, 10 µM [10] was 8%. The inhibition at 10 µM (CYP1A2) was under 50%, the half-life at 10 µM [11] was 3 min and the inhibition at 3 µM (Nav1.5 (late current) [12]) was 4.3%. It also gave an inhibition at 10 µM (CYP2C19) of under 50%, a residual activity at 0.1 µM (CYP3A4 [13]) of 97% and an inhibition at 10 µM (CYP2B6) of under 50%. For the same molecule, the cytotoxicity at 24 h, 1 µM [14] was 9%, the MIC (Streptococcus pneumoniae [15]) was at most 0.12 µg/mL and the MIC (Streptococcus pneumoniae [16]) was at most 0.12 µg/mL. For the same molecule, the MIC (Staphylococcus aureus [17]) was 2 µg/mL (≈ 4.01 µM), the inhibition [18] was 95% and the Activity [19] was 17%. It also gave a pIC50 [20] of 6.28 and an inhibition at 30 µM (Nav1.5 (late current) [21]) of 19.1%.
